Assay results reported in ChEMBL document CHEMBL4699478, “7-Azaindolequinuclidinones (7-AIQD): A novel class of cannabinoid 1 (CB1) and cannabinoid 2 (CB2) receptor ligands” (Bioorg Med Chem Lett, 2020).
Active and inactive are the calls of the source. The calls are words filed in the database; no cut-off is given here.

How the values were obtained:
Cannabinoid receptor 1 [1] = molecular target: T1, Cannabinoid receptor 1 (Homo sapiens, UniProt P21554); test: Displacement of [3H]CP-55940 from CB1 receptor (unknown origin) at 1 uM by competitive binding assay
Cannabinoid receptor 2 [2] = molecular target: T2, Cannabinoid receptor 2 (Homo sapiens, UniProt P34972); test: Displacement of [3H]CP-55940 from CB2 receptor (unknown origin) at 1 uM by competitive binding assay
Homo sapiens = species on record: Homo sapiens; test: Selectivity index, ratio of Ki for CB1 receptor (unknown origin) to Ki for CB2 receptor (unknown origin) by competitive binding assay
Cannabinoid receptor 1 [3] = molecular target: T1, Cannabinoid receptor 1; test: Displacement of [3H]CP-55940 from CB1 receptor (unknown origin) by competitive binding assay
Cannabinoid receptor 1 [4] = molecular target: T1, Cannabinoid receptor 1; test: Inverse agonist activity at human CB1 receptor expressed in CHO cell membrane assessed as reduction in GTPgammaS binding at 10 uM by [35S]GTP-gammaS binding assay; format: functional, cell membranes
Method in brief: (§1)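 [35S]GTPγS binding in CHO-hCB1 membranes (hCB1R) or CHO-hCB2 membranes (hCB2R). A single 10 μM concentration of ligand was tested for change in [35S]GTPγS binding relative to basal. Agonism was read as a rise above basal, inverse agonism as a fall below basal, and neutral activity as no significant change.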

Cannabinoid receptor 2 [5] = molecular target: T2, Cannabinoid receptor 2; test: Inverse agonist activity at human CB2 receptor expressed in CHO cell membrane assessed as reduction in GTPgammaS binding at 10 uM by [35S]GTP-gammaS binding assay; format: functional, cell membranes; method in brief: as §1
Cannabinoid receptor 2 [6] = molecular target: T2, Cannabinoid receptor 2; test: Displacement of [3H]CP-55940 from CB2 receptor (unknown origin) by competitive binding assay
Cannabinoid receptor 1 [7] = molecular target: T1, Cannabinoid receptor 1; test: Neutral antagonist activity at human CB1 receptor expressed in CHO cell membrane at 10 uM by [35S]GTP-gammaS binding assay; format: cell membranes; details: filed as antagonist; method in brief: as §1
Cannabinoid receptor 2 [8] = molecular target: T2, Cannabinoid receptor 2; test: Agonist activity at human CB2 receptor expressed in CHO cell membrane assessed as increase in GTPgammaS binding at 10 uM by [35S]GTP-gammaS binding assay; format: functional, cell membranes; method in brief: as §1
Cannabinoid receptor 2 [9] = molecular target: T2, Cannabinoid receptor 2; test: Neutral antagonist activity at human CB2 receptor expressed in CHO cell membrane at 10 uM by [35S]GTP-gammaS binding assay; format: cell membranes; details: filed as antagonist; method in brief: as §1
Cannabinoid receptor 1 [10] = molecular target: T1, Cannabinoid receptor 1; test: Agonist activity at human CB1 receptor expressed in CHO cell membrane assessed as increase in GTPgammaS binding at 10 uM by [35S]GTP-gammaS binding assay; format: functional, cell membranes; method in brief: as §1
Cannabinoid receptor 1 [11] = molecular target: T1, Cannabinoid receptor 1; test: Binding affinity to human CB1 receptor expressed in CHO cell membrane at 10 uM by [35S]GTP-gammaS binding assay; format: cell membranes; method in brief: as §1
Cannabinoid receptor 2 [12] = molecular target: T2, Cannabinoid receptor 2; test: Binding affinity to human CB2 receptor expressed in CHO cell membrane at 10 uM by [35S]GTP-gammaS binding assay; format: cell membranes; method in brief: as §1

T2 sequence (P34972 whole entry): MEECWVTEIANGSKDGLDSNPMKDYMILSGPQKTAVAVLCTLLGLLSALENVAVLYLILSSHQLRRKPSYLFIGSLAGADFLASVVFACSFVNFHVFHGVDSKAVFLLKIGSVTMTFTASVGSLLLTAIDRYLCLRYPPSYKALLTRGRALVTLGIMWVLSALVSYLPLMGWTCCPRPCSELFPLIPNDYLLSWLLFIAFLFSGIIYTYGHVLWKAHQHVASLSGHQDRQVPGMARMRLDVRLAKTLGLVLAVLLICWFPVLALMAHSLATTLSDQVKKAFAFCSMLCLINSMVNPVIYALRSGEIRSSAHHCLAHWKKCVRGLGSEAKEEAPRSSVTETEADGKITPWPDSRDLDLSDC
T1 sequence (P21554 whole entry): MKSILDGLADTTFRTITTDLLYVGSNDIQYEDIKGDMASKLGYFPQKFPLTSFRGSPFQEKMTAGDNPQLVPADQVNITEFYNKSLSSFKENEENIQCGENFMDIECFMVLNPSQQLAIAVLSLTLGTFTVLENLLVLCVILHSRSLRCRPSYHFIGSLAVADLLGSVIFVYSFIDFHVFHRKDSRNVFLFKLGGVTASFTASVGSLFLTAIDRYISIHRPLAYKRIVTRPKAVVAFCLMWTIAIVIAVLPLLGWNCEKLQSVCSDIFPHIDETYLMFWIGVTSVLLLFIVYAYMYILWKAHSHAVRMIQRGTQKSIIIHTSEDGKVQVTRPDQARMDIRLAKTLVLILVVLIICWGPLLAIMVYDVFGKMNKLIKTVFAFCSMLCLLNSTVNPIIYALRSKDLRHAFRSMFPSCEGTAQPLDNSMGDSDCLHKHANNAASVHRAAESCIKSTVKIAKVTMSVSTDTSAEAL

SMILES | inhibition (Cannabinoid receptor 1 [1]) [%] | inhibition (Cannabinoid receptor 2 [2]) [%] | Ratio Ki (Homo sapiens) | Ki (Cannabinoid receptor 1 [3]) [nM] | Ki (Cannabinoid receptor 2 [6]) [nM] | other results
COc1ccc(Cn2cc(/C=C3/C(=O)C4CCN3CC4)c3cccnc32)cc1 | 22.4 | 27.5 | – | – | – | –
O=C1/C(=C/c2cn(Cc3ccc(Cl)cc3)c3ncccc23)N2CCC1CC2 | – | – | 6.1 | 704 | 115 | inhibition (Cannabinoid receptor 1 [1]; filed as inverse agonist): 68.9%; inhibition (Cannabinoid receptor 2 [2]; filed as inverse agonist): 74.8%; Activity (Cannabinoid receptor 1 [4]; filed as inverse agonist): Active; Activity (Cannabinoid receptor 2 [5]; filed as inverse agonist): Active
COc1ccc(C(=O)c2c(C)n(CCN3CCOCC3)c3cc(I)ccc23)cc1 | – | – | – | – | – | Activity (Cannabinoid receptor 2 [5]; filed as inverse agonist): Active
O=C1/C(=C/c2cn(Cc3ccccc3)c3ncccc23)N2CCC1CC2 | 15.1 | – | 26.3 | 2900 | 110 | Activity (Cannabinoid receptor 1 [7]): Active; Activity (Cannabinoid receptor 2 [8]): inactive; inhibition (Cannabinoid receptor 2 [2]; filed as antagonist): 79.9%; Activity (Cannabinoid receptor 2 [9]): Active; Activity (Cannabinoid receptor 1 [4]): inactive; Activity (Cannabinoid receptor 2 [5]): inactive; Activity (Cannabinoid receptor 1 [10]): inactive
OC1/C(=C/c2cn(Cc3ccccc3)c3ncccc23)N2CCC1CC2 (racemic) | 0 | 0 | – | – | – | –
O=C1/C(=C/c2cn(Cc3ccc(F)cc3)c3ncccc23)N2CCC1CC2 | 87.6 | 100 | 9.2 | 218 | 23.7 | Activity (Cannabinoid receptor 1 [11]): Active; Activity (Cannabinoid receptor 2 [12]): Active
O=C1/C(=C/c2cn(Cc3cccc(C(F)(F)F)c3)c3ncccc23)N2CCC1CC2 | 42.5 | 56.7 | – | – | – | –
N#Cc1ccc(Cn2cc(/C=C3/C(=O)C4CCN3CC4)c3cccnc32)cc1 | 55.7 | 64.1 | – | – | – | –
O=C1/C(=C/c2cn(Cc3ccc(Br)cc3)c3ncccc23)N2CCC1CC2 | – | – | 1.8 | 1110 | 625 | inhibition (Cannabinoid receptor 1 [1]; filed as inverse agonist): 74.2%; inhibition (Cannabinoid receptor 2 [2]; filed as antagonist): 67.6%; Activity (Cannabinoid receptor 2 [9]): Active; Activity (Cannabinoid receptor 1 [4]; filed as inverse agonist): Active
Cc1c(C(=O)NN2CCCCC2)nn(-c2ccc(Cl)cc2Cl)c1-c1ccc(I)cc1 | – | – | – | – | – | Activity (Cannabinoid receptor 1 [4]; filed as inverse agonist): Active
O=C1/C(=C/c2cn(CCN3CCOCC3)c3ncccc23)N2CCC1CC2 | 0 | 7.92 | – | – | – | –
OC1/C(=C/c2cn(Cc3ccc(Cl)cc3)c3ncccc23)N2CCC1CC2 (racemic) | 58.2 | 58.5 | – | – | – | –
O=C1/C(=C/c2cn(CCN3CCCC3)c3ncccc23)N2CCC1CC2 | 39.4 | 56.6 | – | – | – | –
